Data set [1] addresses T1, Receptor tyrosine-protein kinase erbB-2 (Homo sapiens, UniProt P04626). The data set is described as follows: Kinetic constant for peptide inhibitor binding to HER2 receptor. The gist of the method: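 Surface plasmon resonance at 25 °C. HER2 ectodomain–human IgG Fc fusion was amine-coupled (EDC/NHS, 40 ng/mL in 10 mM NaOAc pH 5.0) to 3500 RU, with a blank reference surface. Peptides were flowed at variable concentrations at 20 µL/min, with 240 s association and 300 s dissociation. Signals were reference- and buffer-subtracted, and kon, koff and KD (koff/kon) were fitted to a pseudo-first-order model.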

Data set [2] can be described thus: Solubility in the PBS buffer at 1 mg/mL; Limited solubility. Type of data set: physicochemical.
A short description of data set [3]: Inhibition of T6-17 cell proliferation. Type of data set: functional, Mus musculus. Also noted: concentration or dose not given beside the values. The gist of the method:
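T6-17 cells (NIH3T3 engineered to overexpress human HER2) seeded overnight at 1000/well in DMEM with 10% FBS, then cultured 48 h in fresh medium with peptide at 1 µg/mL. MTT (5 mg/mL in PBS) added, 2 h at 37 °C. SDS/DMF extraction buffer (pH 4.7) added, overnight at 37 °C, then OD 600 nm read. Each value is the mean of at least four samples.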

The target in data set [4] is T1, Receptor tyrosine-protein kinase erbB-2. The data set is described as follows: Dissociation constant for peptide inhibitor binding to HER2 receptor. The gist of the method: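 Surface plasmon resonance at 25 °C. Recombinant HER2 ectodomain–human IgG Fc fusion was amine-coupled to the sensor chip to 3500 RU. A blank reference surface was subtracted. Peptides were injected at variable concentrations at 20 µL/min, with 240 s association and 300 s dissociation. Signals were buffer-subtracted and fitted to a pseudo-first-order model, and KD was taken as koff/kon.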

Data set [5] is described as follows: Solubility in the PBS buffer at 1 mg/mL; Good solubility. Type of data set: physicochemical.

In general, Inhibition refers to the percentage by which the read-out fell short of the control. For orientation: Kd means the constant that tells how readily two partners part at equilibrium.

Positions of bridges follow the written chain, without caps; N, C: chain ends. Residues, ends and D or L forms follow the SMILES beside them.

T1 sequence (P04626 whole entry, the tested form may be a part): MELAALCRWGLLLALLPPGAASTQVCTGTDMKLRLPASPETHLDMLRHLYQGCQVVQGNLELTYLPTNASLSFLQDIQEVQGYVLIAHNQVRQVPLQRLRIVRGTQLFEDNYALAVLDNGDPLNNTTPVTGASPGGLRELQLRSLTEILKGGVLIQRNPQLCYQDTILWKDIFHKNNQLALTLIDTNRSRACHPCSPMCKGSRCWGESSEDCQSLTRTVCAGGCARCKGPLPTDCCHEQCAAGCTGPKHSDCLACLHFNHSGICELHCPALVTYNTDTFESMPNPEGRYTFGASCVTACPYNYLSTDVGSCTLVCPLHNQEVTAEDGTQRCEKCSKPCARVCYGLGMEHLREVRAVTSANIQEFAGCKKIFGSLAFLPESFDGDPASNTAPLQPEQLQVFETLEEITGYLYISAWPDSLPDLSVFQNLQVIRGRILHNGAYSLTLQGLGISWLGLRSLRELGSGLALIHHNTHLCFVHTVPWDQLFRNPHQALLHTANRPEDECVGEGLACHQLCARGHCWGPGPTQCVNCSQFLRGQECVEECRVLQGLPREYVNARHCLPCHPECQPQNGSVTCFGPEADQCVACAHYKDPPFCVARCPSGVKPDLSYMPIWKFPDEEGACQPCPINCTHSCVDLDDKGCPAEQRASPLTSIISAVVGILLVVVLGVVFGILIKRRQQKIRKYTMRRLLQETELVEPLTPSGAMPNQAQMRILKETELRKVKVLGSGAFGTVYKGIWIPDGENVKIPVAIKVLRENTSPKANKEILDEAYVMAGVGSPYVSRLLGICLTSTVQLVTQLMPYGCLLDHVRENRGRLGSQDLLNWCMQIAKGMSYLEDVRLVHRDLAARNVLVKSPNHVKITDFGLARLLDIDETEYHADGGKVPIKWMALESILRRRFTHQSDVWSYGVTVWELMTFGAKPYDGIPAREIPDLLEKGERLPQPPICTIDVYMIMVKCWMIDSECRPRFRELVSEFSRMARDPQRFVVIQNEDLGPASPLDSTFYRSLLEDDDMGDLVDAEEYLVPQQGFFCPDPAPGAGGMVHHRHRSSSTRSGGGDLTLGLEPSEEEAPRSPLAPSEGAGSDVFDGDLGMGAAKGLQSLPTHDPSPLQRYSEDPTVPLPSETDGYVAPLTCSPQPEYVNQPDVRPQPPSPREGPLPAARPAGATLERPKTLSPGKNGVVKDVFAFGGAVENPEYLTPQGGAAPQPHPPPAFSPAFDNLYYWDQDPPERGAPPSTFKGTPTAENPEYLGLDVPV

Regarding `CSCC[C@H](NC(=O)[C@H](Cc1ccc(O)cc1)NC(=O)[C@@H]1CSSC[C@H](NC(=O)[C@@H](N)Cc2ccccc2)C(=O)N[C@@H](CC(=O)O)C(=O)NCC(=O)N[C@@H](Cc2ccccc2)C(=O)N[C@@H](Cc2ccc(O)cc2)C(=O)N[C@@H](C)C(=O)N1)C(=O)N[C@@H](CC(=O)O)C(=O)N[C@H](C(=O)O)C(C)C` (stereo in doubt; 9) [listing 1 of 2 here], in data set [1], the k off was found to be 0.00106 s⁻¹ and the k on amounted to 298 M⁻¹ s⁻¹.

In data set [1], `CSCC[C@H](NC(=O)[C@H](Cc1ccc(O)cc1)NC(=O)[C@@H]1CSSC[C@H](NC(=O)[C@@H](N)Cc2ccccc2)C(=O)N[C@@H](CC(=O)O)C(=O)NCC(=O)N[C@@H](Cc2ccccc2)C(=O)N[C@@H](Cc2ccc(O)cc2)C(=O)N[C@@H](C)C(=O)N1)C(=O)N[C@@H](CC(=O)O)C(=O)N[C@H](C(N)=O)C(C)C` displayed a k off of 0.000453 s⁻¹ and a k on of 1410 M⁻¹ s⁻¹. For the same molecule, the S result in data set [2] is given as “Insoluble”. Besides, in data set [3], the Inhibition worked out at 35.5%.

In data set [4], `CSCC[C@H](NC(=O)[C@H](Cc1ccc(O)cc1)NC(=O)[C@@H]1CSSC[C@H](NC(=O)[C@@H](N)Cc2ccccc2)C(=O)N[C@@H](CC(=O)O)C(=O)NCC(=O)N[C@@H](Cc2ccccc2)C(=O)N[C@@H](Cc2ccc(O)cc2)C(=O)N[C@@H](C)C(=O)N1)C(=O)N[C@@H](CC(=O)O)C(=O)N[C@H](C(=O)O)C(C)C` (stereo in doubt; 9) [listing 2 of 2 here] gave a Kd of 3.56 µM.

As for `CSCC[C@H](NC(=O)[C@H](Cc1ccc(O)cc1)NC(=O)[C@@H]1CSSC[C@H](NC(=O)[C@@H](N)Cc2ccccc2)C(=O)N[C@@H](CC(=O)O)C(=O)NCC(=O)N[C@@H](Cc2ccccc2)C(=O)N[C@@H](Cc2ccc(O)cc2)C(=O)N[C@@H](C)C(=O)N1)C(=O)N[C@@H](CC(=O)O)C(=O)N[C@H](C(=O)O)C(C)C` (stereo in doubt; 2) [listing 1 of 2 here], the S entry in data set [2] is recorded as “Insoluble”. The molecule also registered an Inhibition in data set [3] of 22.3%.

In data set [1], `CSCC[C@H](NC(=O)[C@H](Cc1ccc(O)cc1)NC(=O)[C@@H]1CSSC[C@H](NC(=O)[C@@H](N)Cc2ccccc2)C(=O)N[C@@H](CC(=O)O)C(=O)NCC(=O)N[C@@H](Cc2ccccc2)C(=O)N[C@@H](Cc2ccc(O)cc2)C(=O)N[C@@H](C)C(=O)N1)C(=O)N[C@@H](CC(=O)O)C(=O)N[C@H](C(=O)O)C(C)C` (stereo in doubt; 2) [listing 2 of 2 here] yielded a k off of 0.000643 s⁻¹ and a k on of 990 M⁻¹ s⁻¹.

Consider `CSCC[C@H](NC(=O)[C@@H](Cc1ccc(O)cc1)NC(=O)[C@@H]1CSSC[C@H](NC(=O)[C@H](N)Cc2ccccc2)C(=O)N[C@@H](CC(=O)O)C(=O)NCC(=O)N[C@@H](Cc2ccccc2)C(=O)N[C@@H](Cc2ccc(O)cc2)C(=O)N[C@@H](C)C(=O)N1)C(=O)N[C@@H](CC(=O)O)C(=O)N[C@H](C(N)=O)C(C)C`, for which the S entry in data set [5] is “Soluble”. In data set [1], the k off amounted to 0.000603 s⁻¹ and the k on stood at 1720 M⁻¹ s⁻¹.

Turning to `CSCC[C@H](NC(=O)[C@H](Cc1ccc(O)cc1)NC(=O)[C@@H]1CSSC[C@H](NC(=O)[C@H](Cc2ccccc2)NC(=O)CN)C(=O)N[C@@H](CC(=O)O)C(=O)NCC(=O)N[C@@H](Cc2ccccc2)C(=O)N[C@@H](Cc2ccc(O)cc2)C(=O)N[C@@H](C)C(=O)N1)C(=O)N[C@@H](CC(=O)O)C(=O)N[C@H](C(=O)O)C(C)C` (H-GFCDGFYACYMDV-OH; disulfide 3-9), the S result in data set [5] is on record as “Soluble”. Moreover, in data set [1], the k off worked out at 0.000808 s⁻¹ and the k on was determined as 1110 M⁻¹ s⁻¹.

In data set [1], `CSCC[C@H](NC(=O)[C@H](Cc1ccc(O)cc1)NC(=O)[C@@H]1CSSC[C@H](NC(=O)[C@@H](N)Cc2ccc(O)cc2)C(=O)N[C@@H](CC(=O)O)C(=O)NCC(=O)N[C@@H](Cc2ccccc2)C(=O)N[C@@H](Cc2ccc(O)cc2)C(=O)N[C@@H](C)C(=O)N1)C(=O)N[C@@H](CC(=O)O)C(=O)N[C@H](C(N)=O)C(C)C` returned a k off of 0.000294 s⁻¹ and a k on of 1960 M⁻¹ s⁻¹. Further, the S result in data set [2] is “Insoluble”. This molecule yielded an Inhibition in data set [3] of 59.6%.

For the molecule `CSCC[C@H](NC(=O)[C@H](Cc1ccc(O)cc1)NC(=O)[C@@H]1CSSC[C@H](NC(=O)[C@@H](N)Cc2ccccc2)C(=O)NCC(=O)N[C@@H](CC(=O)O)C(=O)NCC(=O)N[C@@H](Cc2ccccc2)C(=O)N[C@@H](Cc2ccc(O)cc2)C(=O)N[C@@H](C)C(=O)N1)C(=O)N[C@@H](CC(=O)O)C(=O)N[C@H](C(=O)O)C(C)C` (H-FCGDGFYACYMDV-OH; disulfide 2-9), the S entry in data set [5] is given as “Soluble”. Further, in data set [1], the k off came out at 0.000701 s⁻¹ and the k on amounted to 922 M⁻¹ s⁻¹. In data set [3], the Inhibition was found to be 18.4%.

In data set [1], `CSCC[C@H](NC(=O)[C@H](Cc1ccc(O)cc1)NC(=O)[C@@H]1CSSC[C@H](NC(=O)[C@@H](N)Cc2ccccc2)C(=O)N[C@@H](CC(=O)O)C(=O)NCC(=O)N[C@@H](Cc2ccccc2)C(=O)N[C@@H](Cc2ccc(O)cc2)C(=O)N[C@@H](C)C(=O)N1)C(=O)N[C@@H](CC(=O)O)C(=O)N[C@H](C(=O)N[C@@H](CCCCN)C(N)=O)C(C)C` (H-FCDGFYACYMDVK-NH2; disulfide 2-8) showed a k off of 0.000512 s⁻¹ and a k on of 617 M⁻¹ s⁻¹. For the same molecule, the S entry in data set [2] is “Insoluble”.

`CC(C)[C@H](NC(=O)[C@H](CC(=O)O)NC(=O)[C@H](CCCCN)NC(=O)[C@H](Cc1ccc(O)cc1)NC(=O)[C@@H]1CSSC[C@H](NC(=O)[C@@H](N)Cc2ccccc2)C(=O)N[C@@H](CC(=O)O)C(=O)NCC(=O)N[C@@H](Cc2ccccc2)C(=O)N[C@@H](Cc2ccc(O)cc2)C(=O)N[C@@H](C)C(=O)N1)C(=O)O` (H-FCDGFYACYKDV-OH; disulfide 2-8): the S result in data set [5] is “Soluble”. In data set [1], the k off came out at 0.00125 s⁻¹ and the k on was 219 M⁻¹ s⁻¹. In data set [3], this molecule had an Inhibition of 8.4%.

The values above are taken from ChEMBL document CHEMBL1134548, “Disabling erbB receptors with rationally designed exocyclic mimetics of antibodies: structure-function analysis” (J Med Chem, 2001).
